{"source": "ChEMBL document CHEMBL3774344", "about": "“Role of a Preorganized Scaffold Presenting Four Residues of a GM-3 Lactone Mimetic on Melanoma Progression” (2016)", "key": {"[1]": {"system": "A-375", "experiment": "Antiinvasion activity in human A375 cells at 50 uM after 24 hrs in presence of cancer associated fibroblast by Boyden invasion assay", "assay_type": "functional, cell-based", "how_it_was_run": "(§1)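 A375 cells incubated under hypoxia (1% O2) with conditioned medium from CAFs (derived ex vivo from aggressive human melanoma) or HDFs, with or without 50 μM compound. Cells then assayed for 2D migration or invasion through reconstituted Matrigel barrier in Boyden chambers.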"}, "[2]": {"system": "A-375", "experiment": "Antimigratory activity against human A375 cells at 50 uM after 24 hrs in presence cancer associated fibroblast by 2D-migration assay", "assay_type": "functional, cell-based", "how_it_was_run": "as §1"}, "[3]": {"system": "A-375", "experiment": "Inhibition of cell adhesion in human A375 cells at 50 uM measured from 1 to 3 hrs in presence of fibronectin by crystal violet staining based assay", "assay_type": "functional", "how_it_was_run": "(§2)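 A375 cells treated with 50 μM compound, then allowed to adhere to fibronectin-coated dishes for varying times up to 4 h, with no-fibronectin comparison. Percentage of adhered cells scored by crystal violet. At least three independent experiments; mean and SD.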"}, "[4]": {"system": "A-375", "experiment": "Inhibition of cell adhesion in human A375 cells at 50 uM measured after 4 hrs in presence of fibronectin by crystal violet staining based assay", "assay_type": "functional", "conditions": "A-375, 4 h", "how_it_was_run": "as §2"}, "[5]": {"system": "A-375", "experiment": "Induction of apoptosis in serum-starved human A375 cells after 24 hrs by AnnexinV/PI-staining based flow cytometric analysis", "assay_type": "functional, cell-based", "how_it_was_run": "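A375 cells serum-starved, detached and held in suspension for 24 h with compound. Apoptotic fraction measured by Annexin V–PI staining. At least three independent experiments; mean and SD.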"}, "[6]": {"system": "A-375", "experiment": "Inhibition of cell invasion in human A375 cells at 50 uM after 24 hrs by Boyden invasion assay in presence of 10% serum", "assay_type": "functional", "conditions": "A-375, 24 h", "how_it_was_run": "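Cells treated with 50 μM compound, then placed in Boyden chambers (8 μm pores) with Matrigel 3D barrier and allowed to invade toward 10% serum for 24 h. Cells crossing the filter counted. At least three independent experiments; mean and SD.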"}, "[7]": {"system": "A-375", "experiment": "Inhibition of cell migration in human A375 cells at 50 uM after 24 hrs by 2D-migration assay in presence of 10% serum", "assay_type": "functional", "conditions": "A-375, 24 h", "how_it_was_run": "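Cells treated with 50 μM compound, then allowed to migrate 24 h toward 10% serum chemoattractant. Cells counted in a randomly chosen field per filter. At least three independent experiments; mean and SD.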"}, "[8]": {"experiment": "Antitumor activity against mouse B16F10 cells xenografted in C57BL/6 mouse assessed as reduction in tumor volume at 400 ug, ip administered on day 0 to 72 followed by tumor implantation on day 69 measured every 2 to 3 days relative to PBS-treated control", "parameters": "scale not given: the % may be the effect or the level left"}}, "note": "Calls of active or inactive are those of the source. The calls are words filed in the database; no cut-off is given here.", "data": [{"smiles": "CCCOc1c2cc(CCCn3cc(CCO[C@H]4O[C@H](CO)[C@H](O)C5=C4SC[C@]4(C[C@@H](O)[C@@H](O)[C@@H]([C@@H](O)CO)O4)O5)nn3)cc1Cc1cc(CCCn3cc(CCO[C@H]4O[C@H](CO)[C@H](O)C5=C4SC[C@]4(C[C@@H](O)[C@@H](O)[C@@H]([C@@H](O)CO)O4)O5)nn3)cc(c1OCCC)Cc1cc(CCCn3cc(CCO[C@H]4O[C@H](CO)[C@H](O)C5=C4SC[C@]4(C[C@@H](O)[C@@H](O)[C@@H]([C@@H](O)CO)O4)O5)nn3)cc(c1OCCC)Cc1cc(CCCn3cc(CCO[C@H]4O[C@H](CO)[C@H](O)C5=C4SC[C@]4(C[C@@H](O)[C@@H](O)[C@@H]([C@@H](O)CO)O4)O5)nn3)cc(c1OCCC)C2", "values": [{"measurement": "Activity", "setting": "[1]", "result": "Active"}, {"measurement": "Activity", "setting": "[2]", "result": "Active"}]}, {"smiles": "CC(C)=NOCC(=O)NCCCC[C@@H]1NC(=O)[C@H](CCCCNC(=O)CCCCC(=O)NCCCCCCO[C@H]2O[C@H](CO)[C@H](O)C3=C2SC[C@]2(C[C@@H](O)[C@@H](O)[C@@H]([C@H](O)CO)O2)O3)NC(=O)CNC(=O)[C@@H]2CCCN2C(=O)[C@H](CCCCNC(=O)CCCCC(=O)NCCCCCCO[C@@H]2O[C@@H](CO)[C@@H](O)C3=C2SC[C@@]2(C[C@@H](O)[C@@H](O)[C@@H]([C@H](O)CO)O2)O3)NC(=O)[C@H](C)NC(=O)[C@H](CCCCNC(=O)CCCCC(=O)NCCCCCCO[C@H]2O[C@H](CO)[C@H](O)C3=C2SC[C@]2(C[C@H](O)[C@H](O)[C@H]([C@@H](O)CO)O2)O3)NC(=O)CNC(=O)[C@@H]2CCCN2C(=O)[C@H](CCCCNC(=O)CCCCC(=O)NCCCCCCO[C@@H]2O[C@@H](CO)[C@@H](O)C3=C2SC[C@@]2(C[C@H](O)[C@H](O)[C@H]([C@@H](O)CO)O2)O3)NC1=O", "values": [{"measurement": "inhibition at 50 µM", "setting": "[3]", "result": "≤ 30", "unit": "%"}, {"measurement": "inhibition at 50 µM", "setting": "[4]", "result": 50, "unit": "%"}, {"measurement": "Activity", "setting": "[5]", "result": "Active"}, {"measurement": "inhibition at 50 µM", "setting": "[6]", "result": 30, "unit": "%"}, {"measurement": "inhibition at 50 µM", "setting": "[7]", "result": 30, "unit": "%"}, {"measurement": "Activity", "setting": "[1]", "result": "Active"}, {"measurement": "Activity", "setting": "[2]", "result": "Active"}, {"measurement": "Activity", "setting": "[8]", "result": ">50", "unit": "%"}]}]}
